Data as given in ChEMBL document CHEMBL1255207, “Pyrazolobenzodiazepines: part I. Synthesis and SAR of a potent class of kinase inhibitors” (Bioorg Med Chem Lett, 2010).
Activity calls are given as the source filed them. No cut-off for these calls is given here.

Legend:
[1] = target: Cyclin-dependent kinase 2/cyclin E (Homo sapiens, UniProt P24941); experiment: Inhibition of CDK2-cyclin E; assay type: protein-complex assay
Outline: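 CDK2 was paired with cyclin E1. IC50 came from at least two replicates at each concentration.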

SW480 [2] = experiment: Cytotoxicity against human SW480 cells by MTT assay; assay type: functional, cell-based
Outline: (§1)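 Antiproliferative IC50 was measured in human tumor lines: H460a (lung), HCT116, RKO and SW480 (colon), and MDA-MB435 (breast). Values are the mean of duplicate wells.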

Focal adhesion kinase 1 = Focal adhesion kinase 1 (Homo sapiens, UniProt Q05397); experiment: Inhibition of FAK
[3] = target: CDK1-cyclin A1 (Homo sapiens); experiment: Inhibition of CDK1-cyclin A1
[4] = target: CDK4-cyclin D1 (Homo sapiens); experiment: Inhibition of CDK4/Cyclin D1
[5] = target: Proto-oncogene tyrosine-protein kinase Src (Homo sapiens, UniProt P12931); experiment: Inhibition of Src
[6] = target: Epidermal growth factor receptor (Homo sapiens, UniProt P00533); experiment: Inhibition of EGFR
[7] = Inhibition of PDGFR
[8] = target: Vascular endothelial growth factor receptor 2 (Homo sapiens, UniProt P35968); experiment: Inhibition of KDR
[9] = Inhibition of FGFR
MDA-MB-435 = experiment: Cytotoxicity against human MDA-MB-435 cells by MTT assay; assay type: functional, cell-based; outline: as §1
NCI-H460 [10] = experiment: Cytotoxicity against human H460a cells by MTT assay; assay type: functional, cell-based; outline: as §1
Mus musculus [11] = experiment: Toxicity in human SW480 cells xenografted mouse assessed as body weight gain at 0.78 to 3.125 mg/kg, po bid for 20 days; assay type: organism-based; set-up: dose 0.78-3.125 mg/kg, route oral; conditions: in vivo, 480 h
Outline: (§2)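 SW480 tumor-bearing nude mice dosed per os by gavage (0.2 ml/animal) twice daily for 20 days at 3.125, 1.56 and 0.78 mg/kg, with vehicle b.i.d. control. Tumor growth was followed over days post-implant and expressed as %T/C and % inhibition, with p values. Body weight change was tracked over the study.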

NCI-H460 [12] = experiment: Antitumor activity against human H460 cells xenografted in mouse assessed as inhibition of tumor growth administered as po bid for 20 days; assay type: functional, organism-based
LOX = experiment: Antitumor activity against human LOX cells xenografted in mouse assessed as inhibition of tumor growth administered as po bid for 20 days; assay type: functional, organism-based
Mus musculus [13] = experiment: Toxicity in human SW480 cells xenografted mouse assessed as overt signs at 0.78 to 3.125 mg/kg, po bid for 20 days; assay type: organism-based; set-up: dose 0.78-3.125 mg/kg, route oral; conditions: in vivo, 480 h
Outline: (§3)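 SW480 tumour-bearing nude mice were dosed by oral gavage (0.2 ml/animal) at 3.125, 1.56 or 0.78 mg/kg b.i.d. for 20 days, against a vehicle b.i.d. group. Animals were watched for drug-related toxicity, with body weight and tumour growth followed over days after tumour cell implant.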

SW480 [14] = experiment: Antitumor activity against human SW480 cells xenografted in mouse assessed as inhibition of tumor growth at 1.56 mg/kg, po bid for 20 days; assay type: functional; conditions: SW480, 480 h; outline: as §2
HCT-116 = experiment: Cytotoxicity against human HCT116 cells by MTT assay; assay type: functional, cell-based; outline: as §1
LoVo = experiment: Antitumor activity against human LoVo cells xenografted in mouse assessed as inhibition of tumor growth administered as po bid for 20 days; assay type: functional, organism-based
Mus musculus [15] = experiment: Toxicity in human SW480 cells xenografted mouse assessed as mortality at 0.78 to 3.125 mg/kg, po bid for 20 days; assay type: organism-based; set-up: dose 0.78-3.125 mg/kg, route oral; conditions: in vivo, 480 h; outline: as §3
RKO = experiment: Cytotoxicity against human RKO cells by MTT assay; assay type: functional, cell-based; outline: as §1
SW480 [16] = experiment: Antitumor activity against human SW480 cells xenografted in mouse assessed as inhibition of tumor growth at 3.125 mg/kg, po bid for 20 days; assay type: functional; conditions: SW480, 480 h; outline: as §2
A549 = experiment: Antitumor activity against human A549 cells xenografted in mouse assessed as inhibition of tumor growth administered as po bid for 20 days; assay type: functional, organism-based
[17] = target: CDK4-cyclin D1 (Homo sapiens); experiment: Inhibition of CDK4-cyclin D1
[18] = tested on: CDK1-cyclin B (Homo sapiens); experiment: Inhibition of CDK1-cyclin B

Chain of Proto-oncogene tyrosine-protein kinase Src (P12931 2-536 limits assumed): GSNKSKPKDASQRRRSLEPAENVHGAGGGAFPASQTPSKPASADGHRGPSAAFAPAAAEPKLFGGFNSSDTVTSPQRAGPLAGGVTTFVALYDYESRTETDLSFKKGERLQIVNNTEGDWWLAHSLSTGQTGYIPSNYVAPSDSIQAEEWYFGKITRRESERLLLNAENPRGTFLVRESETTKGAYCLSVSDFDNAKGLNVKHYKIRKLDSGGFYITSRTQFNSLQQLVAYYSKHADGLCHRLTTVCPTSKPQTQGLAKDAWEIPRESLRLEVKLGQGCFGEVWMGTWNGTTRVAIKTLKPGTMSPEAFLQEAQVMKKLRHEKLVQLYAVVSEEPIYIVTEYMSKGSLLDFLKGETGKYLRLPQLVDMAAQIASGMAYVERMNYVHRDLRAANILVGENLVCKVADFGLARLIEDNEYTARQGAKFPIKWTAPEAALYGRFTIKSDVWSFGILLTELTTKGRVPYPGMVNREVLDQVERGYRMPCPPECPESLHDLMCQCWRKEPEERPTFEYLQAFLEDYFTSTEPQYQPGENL
Chain of Focal adhesion kinase 1 (Q05397 whole entry): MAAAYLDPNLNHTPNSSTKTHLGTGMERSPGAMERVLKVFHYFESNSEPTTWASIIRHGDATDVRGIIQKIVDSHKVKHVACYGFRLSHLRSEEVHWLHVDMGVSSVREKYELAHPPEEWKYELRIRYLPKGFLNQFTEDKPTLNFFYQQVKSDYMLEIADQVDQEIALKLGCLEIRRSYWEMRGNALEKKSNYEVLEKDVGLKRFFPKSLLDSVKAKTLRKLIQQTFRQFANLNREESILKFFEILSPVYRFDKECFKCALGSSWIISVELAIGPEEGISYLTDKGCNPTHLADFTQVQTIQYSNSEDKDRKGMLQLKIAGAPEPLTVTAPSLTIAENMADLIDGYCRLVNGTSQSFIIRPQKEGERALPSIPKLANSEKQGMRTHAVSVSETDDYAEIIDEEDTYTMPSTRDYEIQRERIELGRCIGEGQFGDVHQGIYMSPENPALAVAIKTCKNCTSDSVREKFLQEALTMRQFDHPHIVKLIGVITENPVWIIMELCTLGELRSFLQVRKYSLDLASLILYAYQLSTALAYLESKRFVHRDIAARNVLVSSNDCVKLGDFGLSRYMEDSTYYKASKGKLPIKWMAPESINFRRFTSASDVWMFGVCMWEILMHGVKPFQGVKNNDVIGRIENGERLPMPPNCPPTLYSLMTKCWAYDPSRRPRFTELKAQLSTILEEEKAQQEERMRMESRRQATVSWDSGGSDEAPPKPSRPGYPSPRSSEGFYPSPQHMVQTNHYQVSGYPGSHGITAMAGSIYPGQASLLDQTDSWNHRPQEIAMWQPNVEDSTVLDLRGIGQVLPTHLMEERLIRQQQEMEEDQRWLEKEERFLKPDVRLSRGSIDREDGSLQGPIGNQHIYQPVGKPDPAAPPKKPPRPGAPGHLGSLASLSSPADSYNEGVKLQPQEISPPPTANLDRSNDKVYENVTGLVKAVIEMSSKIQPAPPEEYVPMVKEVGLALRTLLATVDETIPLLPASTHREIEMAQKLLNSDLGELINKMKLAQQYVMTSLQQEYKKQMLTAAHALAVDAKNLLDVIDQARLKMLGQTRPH
Chain of Vascular endothelial growth factor receptor 2 (P35968 whole entry): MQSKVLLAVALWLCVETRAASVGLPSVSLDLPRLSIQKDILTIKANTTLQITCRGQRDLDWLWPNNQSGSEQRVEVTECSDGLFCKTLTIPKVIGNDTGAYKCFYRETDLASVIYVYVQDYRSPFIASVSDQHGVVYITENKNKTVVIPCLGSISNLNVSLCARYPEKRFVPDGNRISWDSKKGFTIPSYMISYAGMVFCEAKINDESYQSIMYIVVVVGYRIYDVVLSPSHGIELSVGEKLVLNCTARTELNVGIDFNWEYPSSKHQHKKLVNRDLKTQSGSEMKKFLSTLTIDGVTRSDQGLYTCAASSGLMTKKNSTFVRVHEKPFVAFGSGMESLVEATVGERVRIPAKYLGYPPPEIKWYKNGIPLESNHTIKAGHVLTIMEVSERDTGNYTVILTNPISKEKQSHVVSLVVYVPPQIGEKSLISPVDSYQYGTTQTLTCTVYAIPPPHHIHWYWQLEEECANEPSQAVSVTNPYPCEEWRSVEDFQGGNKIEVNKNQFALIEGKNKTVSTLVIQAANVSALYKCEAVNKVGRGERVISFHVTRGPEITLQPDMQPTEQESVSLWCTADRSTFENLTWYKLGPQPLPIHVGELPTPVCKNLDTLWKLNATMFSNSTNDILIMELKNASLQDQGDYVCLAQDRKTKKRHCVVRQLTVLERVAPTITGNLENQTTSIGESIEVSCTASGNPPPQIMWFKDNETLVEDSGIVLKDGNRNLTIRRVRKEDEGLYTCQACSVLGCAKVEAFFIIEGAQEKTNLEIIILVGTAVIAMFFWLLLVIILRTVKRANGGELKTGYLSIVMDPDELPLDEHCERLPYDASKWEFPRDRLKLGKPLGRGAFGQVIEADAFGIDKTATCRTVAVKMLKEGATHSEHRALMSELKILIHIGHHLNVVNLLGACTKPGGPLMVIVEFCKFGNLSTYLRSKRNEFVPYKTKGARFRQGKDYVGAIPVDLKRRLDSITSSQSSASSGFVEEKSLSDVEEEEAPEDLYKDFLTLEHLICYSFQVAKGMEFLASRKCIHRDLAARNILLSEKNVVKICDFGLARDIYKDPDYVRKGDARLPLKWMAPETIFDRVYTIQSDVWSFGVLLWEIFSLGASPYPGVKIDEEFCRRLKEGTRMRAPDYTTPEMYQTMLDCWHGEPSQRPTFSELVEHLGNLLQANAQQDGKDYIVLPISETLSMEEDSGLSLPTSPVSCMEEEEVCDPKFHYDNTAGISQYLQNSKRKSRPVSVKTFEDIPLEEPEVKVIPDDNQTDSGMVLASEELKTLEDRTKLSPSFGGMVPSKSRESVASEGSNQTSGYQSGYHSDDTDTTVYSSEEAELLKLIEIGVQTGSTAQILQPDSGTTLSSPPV
Chain of Epidermal growth factor receptor (P00533 whole entry): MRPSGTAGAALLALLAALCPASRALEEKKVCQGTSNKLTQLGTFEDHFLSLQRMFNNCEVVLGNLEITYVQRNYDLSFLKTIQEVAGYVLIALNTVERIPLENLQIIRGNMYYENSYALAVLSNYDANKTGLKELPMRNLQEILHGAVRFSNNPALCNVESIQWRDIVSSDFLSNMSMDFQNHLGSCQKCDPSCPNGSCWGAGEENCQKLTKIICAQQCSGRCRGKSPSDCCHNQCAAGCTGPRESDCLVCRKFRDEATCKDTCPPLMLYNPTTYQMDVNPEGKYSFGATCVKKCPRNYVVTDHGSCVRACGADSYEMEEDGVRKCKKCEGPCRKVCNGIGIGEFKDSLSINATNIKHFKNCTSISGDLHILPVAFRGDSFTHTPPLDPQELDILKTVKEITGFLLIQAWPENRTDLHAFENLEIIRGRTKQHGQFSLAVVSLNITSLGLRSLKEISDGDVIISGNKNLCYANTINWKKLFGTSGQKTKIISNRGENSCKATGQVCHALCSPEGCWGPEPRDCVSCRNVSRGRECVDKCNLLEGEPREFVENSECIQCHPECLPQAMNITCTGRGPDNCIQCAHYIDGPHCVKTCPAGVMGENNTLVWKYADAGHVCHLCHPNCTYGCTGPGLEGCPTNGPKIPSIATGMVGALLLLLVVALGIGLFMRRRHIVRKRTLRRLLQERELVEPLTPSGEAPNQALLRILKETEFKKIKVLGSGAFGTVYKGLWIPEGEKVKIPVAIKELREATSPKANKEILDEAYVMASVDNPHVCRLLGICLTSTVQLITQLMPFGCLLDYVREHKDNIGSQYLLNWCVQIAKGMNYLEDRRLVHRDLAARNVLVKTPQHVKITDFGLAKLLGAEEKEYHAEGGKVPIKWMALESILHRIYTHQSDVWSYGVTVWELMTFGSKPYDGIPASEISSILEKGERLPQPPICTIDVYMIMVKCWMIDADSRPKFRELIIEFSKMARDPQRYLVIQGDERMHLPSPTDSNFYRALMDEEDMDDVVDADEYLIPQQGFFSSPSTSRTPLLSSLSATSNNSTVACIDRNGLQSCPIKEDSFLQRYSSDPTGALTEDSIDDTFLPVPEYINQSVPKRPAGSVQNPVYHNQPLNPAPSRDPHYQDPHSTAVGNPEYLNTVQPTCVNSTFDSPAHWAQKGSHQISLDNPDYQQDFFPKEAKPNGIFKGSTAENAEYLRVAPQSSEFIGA

With O=[N+]([O-])c1ccc2c(c1)C(c1ccccc1Cl)=Nc1c(n[nH]c1-c1ccncc1)N2 the IC50 [1] was 50 nM and the IC50 (SW480 [2]) was 12000 nM.

N#Cc1ccc2c(c1)C(c1ccccc1F)=Nc1c[nH]nc1N2 gave an IC50 (Focal adhesion kinase 1) of 1200 nM, an IC50 [3] of 139 nM and an IC50 [1] of 16 nM. The IC50 [4] was 520 nM, the IC50 (SW480 [2]) was 110 nM and the IC50 [5] was 5400 nM. It also gave an IC50 [6] of 10900 nM, an IC50 [7] of 51 nM and an IC50 [8] of 39 nM. For the same molecule, the IC50 [9] was 67 nM.

O=[N+]([O-])c1ccc2c(c1)C(c1ccccc1Cl)=Nc1c(n[nH]c1CO)N2 gave an IC50 [1] of 238 nM and an IC50 (SW480 [2]) of 240 nM.

Work on O=[N+]([O-])c1ccc2c(c1)C(c1ccccc1Cl)=Nc1c(n[nH]c1CCc1ccccc1)N2 yielded an IC50 [1] of 5000 nM and an IC50 (SW480 [2]) of 15000 nM.

For O=[N+]([O-])c1ccc2c(c1)C(c1ccccc1Cl)=Nc1c(n[nH]c1-c1cccnc1)N2, the IC50 [1] was 300 nM and the IC50 (SW480 [2]) was 26000 nM.

Cc1[nH]nc2c1N=C(c1ccccc1Cl)c1cc([N+](=O)[O-])ccc1N2 gave an IC50 (Focal adhesion kinase 1) of 6900 nM, an IC50 [1] of 35 nM and an IC50 (SW480 [2]) of 160 nM. For the same molecule, the IC50 [5] was over 60000 nM, the IC50 [6] was over 10000 nM and the IC50 [7] was 83 nM. For the same molecule, the IC50 [8] was 72 nM and the IC50 [9] was 100 nM.

O=[N+]([O-])c1ccc2c(c1)C(c1ccccc1Cl)=Nc1c(n[nH]c1-c1ccc[nH]1)N2 showed an IC50 [1] of 20 nM and an IC50 (SW480 [2]) of 5300 nM.

Work on CC(C)c1[nH]nc2c1N=C(c1ccccc1Cl)c1cc([N+](=O)[O-])ccc1N2 yielded an IC50 [1] of 10 nM and an IC50 (SW480 [2]) of 640 nM.

In the case of O=[N+]([O-])c1ccc2c(c1)C(c1ccccc1Cl)=Nc1c(n[nH]c1-c1ccccc1)N2, the IC50 [1] is reported as 210 nM and the IC50 (SW480 [2]) is reported as 18000 nM.

With Cc1[nH]nc2c1N=C(c1ccccc1F)c1cc(F)ccc1N2 the IC50 [1] was 40 nM and the IC50 (SW480 [2]) was 700 nM.

For Nc1ccc2c(c1)C(c1ccccc1Cl)=Nc1c[nH]nc1N2, the IC50 (Focal adhesion kinase 1) was 150 nM, the IC50 (MDA-MB-435) was 950 nM and the IC50 (NCI-H460 [10]) was 1070 nM. The Activity (Mus musculus [11]) was 9%, the inhibition (NCI-H460 [12]) was “Active” and the inhibition (LOX) was “Active”. The IC50 [1] was 88 nM, the Activity (Mus musculus [13]) was “Non-toxic” and the inhibition in vivo at 1.56 mg/kg (SW480 [14]) was 70%. The IC50 (HCT-116) was 1020 nM, the inhibition (LoVo) was “Active” and the IC50 (SW480 [2]) was 500 nM. The IC50 [5] was 1840 nM, the IC50 [6] was 989 nM and the Activity (Mus musculus [15]) was “Non-toxic”. For the same molecule, the IC50 (RKO) was 310 nM, the inhibition in vivo at 3.125 mg/kg (SW480 [16]) was 93% and the inhibition (A549) was “Active”. For the same molecule, the IC50 [7] was 15 nM, the IC50 [8] was 34 nM and the IC50 [9] was 50 nM.

In the case of Cc1[nH]nc2c1N=C(c1ccccc1Cl)c1ccccc1N2, the IC50 [1] is reported as 105 nM and the IC50 (SW480 [2]) is reported as 3800 nM.

Cc1[nH]nc2c1N=C(c1ccccc1)c1ccccc1N2 showed an IC50 [1] of 115 nM and an IC50 (SW480 [2]) of 1500 nM.

With NC(=O)c1[nH]nc2c1N=C(c1ccccc1Cl)c1cc([N+](=O)[O-])ccc1N2 the IC50 [1] was 258 nM.

Molecule Nc1n[nH]c2nc(-c3cccs3)cc(C(F)(F)F)c12 has an IC50 [17] of over 30 µM, an IC50 [1] of 2000 nM and an IC50 (SW480 [2]) of 6000 nM. The IC50 [18] was 10 µM.

O=[N+]([O-])c1ccc2c(c1)C(c1ccccc1Cl)=Nc1c[nH]nc1N2 gave an IC50 [17] of 10 µM, an IC50 [1] of 70 nM and an IC50 (SW480 [2]) of 6000 nM. For the same molecule, the IC50 [18] was 0.5 µM.

O=[N+]([O-])c1ccc2c(c1)C(c1ccccc1Cl)=Nc1c(n[nH]c1C(F)(F)F)N2 showed an IC50 [1] of 232 nM.

CC(=O)Nc1ccc2c(c1)C(c1ccccc1Cl)=Nc1c[nH]nc1N2 showed an IC50 (Focal adhesion kinase 1) of 180 nM, an IC50 (MDA-MB-435) of 794 nM and an IC50 (NCI-H460 [10]) of 550 nM. The IC50 [1] was 38 nM, the IC50 (HCT-116) was 460 nM and the IC50 (SW480 [2]) was 700 nM. The IC50 [5] was 930 nM, the IC50 [6] was 726 nM and the IC50 (RKO) was 793 nM. For the same molecule, the IC50 [7] was 23 nM, the IC50 [8] was 33 nM and the IC50 [9] was 45 nM.

Work on Cc1[nH]nc2c1N=C(c1ccccc1F)c1ccccc1N2 yielded an IC50 [1] of 64 nM and an IC50 (SW480 [2]) of 400 nM.

In the case of Cc1[nH]nc2c1N=C(c1ccccc1)c1cc(F)ccc1N2, the IC50 [1] is reported as 93 nM and the IC50 (SW480 [2]) is reported as 2200 nM.
